Article PMC9162962 (European Journal of Medicinal Chemistry, 2022)

How the values were obtained:
[1] = system: SARS-CoV-2; conditions: lungs and nose of SARS-CoV-2 infected mice; cited from earlier work
[2] = molecular target: T1, SARS-CoV-2 M^pro (Severe acute respiratory syndrome coronavirus 2, UniProt P0DTD1); format: biochemical
[3] = system: MDCK cells; conditions: MTT
[4] = system: Vero cells; conditions: MTT
[5] = molecular target: T1, SARS-CoV-2 M^pro; assay: Mass spectrometry; format: binding; conditions: 2 μM protease, 15 μM compound, on ice 3 h
Summary of the method: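 Mpro–test compound mixture kept on ice for 3 h, then run on a quadrupole-TOF LC-MS/MS system. Raw mass signal deconvoluted to total intact protein mass to detect adduct formation. Protein was recombinant, E. coli-expressed.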

[6] = molecular target: T1, SARS-CoV-2 M^pro; assay: Enzymatic reversibility assay; format: biochemical; conditions: 10 μM Mpro, 100 μM compound, 180 min
Summary of the method: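 Recombinant Mpro (10 μM), E. coli-expressed, held with 100 μM test compound for 180 min, then split into four portions given different numbers of ultrafiltration rounds. Retained protease diluted to 0.5 μM final; activity measured; triplicates averaged.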

## Cc1ccc(NC(=O)c2ccc(CN3CCN(C)CC3)cc2)cc1Nc1nc(-c2cccnc2)cs1 [Masitinib]
[1]
  Effect on coronavirus replication in infected mice: block the replication of coronavirus in the lungs and nose

## NC(=S)N/N=C/c1ccc(Cc2ccccc2)o1 [F8–B22, (E)-2-((5-benzylfuran-2-yl)methylene)hydrazine-1-carbothioamide]
[2]; ratio of IC50 values
  Potency relative to initial compound F8: 13 fold
[3]
  Cytotoxicity in MDCK cells: low cytotoxicity
[4]
  Cytotoxicity in Vero cells: low cytotoxicity

## NC(=S)N/N=C/c1ccc(-c2ccc(C(=O)O)c(O)c2)o1 [F8–B6, (E)-4-(5-((2-carbamothioylhydrazono)methyl)furan-2-yl)-2-hydroxybenzoic acid]
[2]
  Mechanism of inhibition (overall, kinetic and mass spectrometry studies): reversible covalent inhibitor
[2]; enzymatic kinetic assay, 3 h preincubation, varied substrate
  Type of inhibition from Lineweaver-Burk plot: non-competitive inhibitor
[2]; incubation 5, 30, 180 min (Fig. S3A-C)
  Effect of prolonged incubation on inhibition: time-dependent increase of inhibition activity
[5]
  Covalent binding by LC-MS/MS: covalently bonded
[6]
  Reversibility of inhibition after ultrafiltration: reversible inhibitor
